Test results taken from the RNAGym collection of RNA variant scans (doi:10.1126/science.aae0568).
Fewer inactive variants are shown than the library holds.

B1: tRNA (parent)
chain: GUUCCGUUGGCGUAAUGGUAACGCGUCUCCCUCCUAAGGAGAAGACUGCGGGUUCGAGUCCCGUACGGAACG

Variants of: B1
Test: yeast fitness relative to wild type (ratio to wild type); higher = fitter; tRNA-Arg(CCU), competitive growth, 37 C, YPD
Summary of the method: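 Start and end populations of a pooled competition were compared by 100-nucleotide paired-end sequencing of gene amplicons. The Saccharomyces cerevisiae strains carried tRNA-Arg(CCU) gene variants at the native genomic locus, synthesised with a 3% per-site mutation rate at 69 sites, and competed in YPD at 37°C for 24 hours in six parallel replicates. Darwinian fitness relative to wild type was based on the change in genotype frequencies. Genotypes required ≥ 100 starting reads, and estimates < 0.5 were set to 0.5.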

Question: Which yeast fitness does the source give for GUUACGUUGGCGUAAUGGUAACGCGUCUCCCUCCUGAGGGGAAGACUGCGGGUUCGAGUCCCGUAUGGAACG [C4A A36G A40G C66U] here?
Answer: The yeast fitness was 0.624.

Question: For GUUACGUUGGCGUAAUGGUAUCGCGUCUCCCUCCUAAGGAGAAGAAUGCGGGUUCGAGUCCCGUACGGAACG [C4A A21U C46A], which yeast fitness is on record?
Answer: The yeast fitness was 0.58.

Question: With GUUACGUUGGCGUAAUGGUAACGCGUCUCCCUCCUACGGAGAAGACUGCGGGUUCGAGUCCCGUACGGAUCG [C4A A37C A70U] as the variant, how does the yeast fitness read?
Answer: Its yeast fitness is no more than 0.5.

Question: With GUUACGUUGGCGUAAUGGUAACGCGUCUCCCUCCUAAGGUGAAGACUGCGGCUUCGAGUGCCGUACGGCACG [C4A A40U G52C C60G A69C] as the variant, how does the yeast fitness read?
Answer: The yeast fitness was 0.55.

Question: For GUUACGUUGGCGUAAUGGUUACGCGUCUCCCUCCUAAGGAGAUGACUGCGGGCUCGAGACCCGUAUGGAACG [C4A A20U A43U U53C U59A C66U], which yeast fitness is on record?
Answer: Its yeast fitness is no more than 0.5.

Question: With GUUACGUUGGCGUAAUGGUAACGCGUCUCCCUCCUGAGGAGAAGAGUGCGGGUUCGCGUCCCGUACGGAACG [C4A A36G C46G A57C] as the variant, how does the yeast fitness read?
Answer: The yeast fitness was no more than 0.5.

Question: For GUUACGUUGGCGUAAUGGUAACGCGUCUCCCUCCUAUGGAGAGGACUGCGGGUUCGACUGCCGUACGGAACG [C4A A37U A43G G58C C60G], which yeast fitness is on record?
Answer: The yeast fitness was 0.654.

Question: For GUUACGUUGGCGUAAUGGUAACGCGUCUCCCUCCUAAGGAGAAGUCUGCGAGUUCGAGUCCCGUACGGAACG [C4A A45U G51A], which yeast fitness is on record?
Answer: The yeast fitness was no more than 0.5.

Question: With GUUACGUUGGCGUAAUGGUAACGCGUCUCCCUCCUAAGGAGAAGUCAGCGGGUUCGAGUCCCGUACGGAACG [C4A A45U U47A] as the variant, how does the yeast fitness read?
Answer: The yeast fitness was no more than 0.5.

Question: For GUUACGUUGGCGUAAUGGUAUCGCGUAUCCCUCCUAAGGACAAGACUGCGGGUUCGAGUCCCGUACGGAGCG [C4A A21U C27A G41C A70G], which yeast fitness is on record?
Answer: Its yeast fitness is no more than 0.5.

Question: Which yeast fitness does the source give for GUUACGUUGGCGUAAUGGUAACGCGUCUCCCUCCUAAGGAGGAGCCUGCGGGUUCGAGUCCCGUACGGAACG [C4A A42G A45C] here?
Answer: Its yeast fitness is no more than 0.5.

Question: For GUUACGUUGGCGUAAUGGUGACGCGUCUCCCUCCUAAGGAGAAGACUGCGGGUUCGAGUACCGUACGGACCG [C4A A20G C60A A70C], which yeast fitness is on record?
Answer: The yeast fitness was no more than 0.5.

Question: Which yeast fitness does the source give for GUUACGUUGGCGUAAUGGUAACGCGUCUCCCUCCUACGGAGCAGACUGCGGGUUCGAGUCCCGUACGGAACG [C4A A37C A42C] here?
Answer: The yeast fitness was 0.506.

Question: With GUUACGUUGGCGUAAUGGUACUGCGUCUCCCUCCCAAGGAGAAGACUGCCGGUUCGAGUCCCGUACGGAUCG [C4A A21C C22U U35C G50C A70U] as the variant, how does the yeast fitness read?
Answer: Its yeast fitness is 0.563.

Question: Which yeast fitness does the source give for GUUACGUUGGCGUAAUGGUAACGCGUCUCCCUCCUAAGGAGAAGACUGCGGGUUCGAGUCCCGUCCUGAACG [C4A A65C G67U] here?
Answer: The yeast fitness was no more than 0.5.

Question: For GUUACGUUGGCGUAAUGGUUACGUGGUUCCCUCCUCAGGAGAAGUCUGCGGGUUGGAGUCCCGUACGGAACG [C4A A20U C24U U26G C27U A36C A45U C55G], which yeast fitness is on record?
Answer: The yeast fitness was 0.607.

Question: For GUUACGUUGGCGUAAUGGUAACGCGUCUCCCUCCUAAGGAGAAGACUGCGGGUUCGAGUCCCGUCCGGAACG [C4A A65C], which yeast fitness is on record?
Answer: Its yeast fitness is 0.658.

Question: With GUUACGUUGGCGUAAUGGUAACGCGUCUCCCUCCUACGGAGAAGACUGCGGGUUCAAGUCCCGUACGUAACG [C4A A37C G56A G68U] as the variant, how does the yeast fitness read?
Answer: The yeast fitness was 0.699.

Question: With GUUACGUUGGCGUAAUGGUAACGCGUCUCCCUCCUAAGGAGUAGACUGCGGGUUGGAGUCCCGUACGGAACG [C4A A42U C55G] as the variant, how does the yeast fitness read?
Answer: The yeast fitness was no more than 0.5.

Question: With GUUACGUUGGCGUAAUGGUAACGCGUCUCCCUCCUAAGGUGAGGACUGCGGGUUCGAGUCCCGUUCGGAACG [C4A A40U A43G A65U] as the variant, how does the yeast fitness read?
Answer: The yeast fitness was no more than 0.5.

Question: For GUUACGUUGGCGUAAUGGUAACGCGUCUCCCUCCUAAGGAGAGGACUGCGGGUUCGAGUCCCGUACGGAACG [C4A A43G], which yeast fitness is on record?
Answer: Its yeast fitness is 0.785.

Question: With GUUACGUUGGCGUAAUGGUAACGCGUCUCCCUCCUAAGGAGACGACUGCGGGUUCGAGUCCCGUACGGAACG [C4A A43C] as the variant, how does the yeast fitness read?
Answer: Its yeast fitness is 0.89.

Question: For GUUACGUUGGCGUAAUGGUAACGCGUCUCCCUCCUAGGGAGAAGACUGCGGGUUCGAGUCCCCUACGGAACG [C4A A37G G63C], which yeast fitness is on record?
Answer: The yeast fitness was 0.552.

Question: Which yeast fitness does the source give for GUUACGUUGGCGUAAUGGUACUGCGUCUCCCUCCUAAGGAGAAGACUGCCAGUUCGAGUCCCGUACGGAUCG [C4A A21C C22U G50C G51A A70U] here?
Answer: Its yeast fitness is 0.559.

Question: For GUUACGUUGGCGUAAUGGUAACGCGUCUCCCUCCUAAGGGGAAGACUGCGGGUUCGAGUCCCGUACGGAACG [C4A A40G], which yeast fitness is on record?
Answer: The yeast fitness was 0.828.

Question: For GUUACGUUGGCGUAAUGGUCACGCGUCUCCCUCCUAAGGAGAAGACUGCGGGUUCGAGUCCCGUACGAAACG [C4A A20C G68A], which yeast fitness is on record?
Answer: Its yeast fitness is no more than 0.5.

Question: Which yeast fitness does the source give for GUUACGUUGGCGUAAUGGUAGCGCGUCUCCCUCCUAAGGAGAAGACUGCGGGUUCGAGUCCCGUACGAAACG [C4A A21G G68A] here?
Answer: Its yeast fitness is 0.7.

Question: With GUUACGUUGGCGUAAUGGUGACGGGUCUCCGUCCUAAGGAGAAGACUGCGGGUUCGAGUCCCGUACGGAACG [C4A A20G C24G C31G] as the variant, how does the yeast fitness read?
Answer: Its yeast fitness is no more than 0.5.

Question: Which yeast fitness does the source give for GUUACGUUGGCGUAAUGGUGACGCGUCUCCCUCCUAAGGAGAACGCUGCGGGUUUGAGUCCCGUACGGAACG [C4A A20G G44C A45G C55U] here?
Answer: The yeast fitness was no more than 0.5.

Question: For GUUACGUUGGCGUAAUGGUAGCGCGUCUCCCUCCUAAGGAGAAGACUGCGGGUUCGAGUCCCGUUCGGAACG [C4A A21G A65U], which yeast fitness is on record?
Answer: The yeast fitness was 0.668.

Question: With GUUACGUUGGCGUAAUGGUAACGCGUCUCCCUCCUAGGGAGAAGCCUGCGGGUUCGAGUCCCGUAGGGAACG [C4A A37G A45C C66G] as the variant, how does the yeast fitness read?
Answer: Its yeast fitness is no more than 0.5.

Question: For GUUACGUUGGCGUAAUGGUCACGCGUCUCCCUCCUAAGGAGCAGACUGCGGGUCCGAGUCCCGUACGGAACG [C4A A20C A42C U54C], which yeast fitness is on record?
Answer: The yeast fitness was no more than 0.5.

Question: For GUUACGUUGGCGUAAUGGUAACGCGUCUCCCUCCUAAGGAGAAGACUGCGGGUUCGGGUCCCGUACGGACCG [C4A A57G A70C], which yeast fitness is on record?
Answer: The yeast fitness was 0.617.

Question: For GUUACGUUGGCGUAAUGGUAACGCGUCUCCCUCCUAAGGAGAAGACUGCGGGUUCGGGUCCCGUACGGAUCG [C4A A57G A70U], which yeast fitness is on record?
Answer: The yeast fitness was 0.587.

Question: With GUUACGUUGGCGUAAUGGUAACGCGUCUCCCUCCUGAGGAGAAGACUGCGCGUUCGAGUCCCGUUCGGAACG [C4A A36G G51C A65U] as the variant, how does the yeast fitness read?
Answer: The yeast fitness was no more than 0.5.

Question: Which yeast fitness does the source give for GUUACGUUGGCGUAAUGGUAACGCGUCUCCCUCCUAAGGAGGAGACUGCGGGUUCGAGUCCCGAACGGAACG [C4A A42G U64A] here?
Answer: The yeast fitness was no more than 0.5.

Question: With GUUACGUUGGCGUAAUGGUAACGCGUCUCCCUCCUAAGGAGAAGGCUGCGGGUUCGAGUCCCGUACGGAACG [C4A A45G] as the variant, how does the yeast fitness read?
Answer: The yeast fitness was 0.808.
